proCasp3 act = activators of human procaspase-3. P42574. recombinant procaspase-3 D3A, Ac-DEVD-pNA absorbance 405 nm. activation, % at 8.5 µM. 330,000 compounds, 0.11% hits. AID 463141;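 active = activation above the mean of all tested compounds plus 3 SD, cut at about 21% in these data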
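material = Procaspase-3 D3A mutant | probe or stimulus = Ac-DEVD-pNA | compound = single dose, 8.5 µM nominal compound, 0.8% DMSO | timing = 1 h preincubation, 2 h reaction | measured by = 405 nm absorbance of p-nitroaniline, reads at 0 and 120 min | benchmarks = DMSO-only low control, 5 µM PC-3 D3A high control | repeats = singlicate, each compound tested once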
A1 inh = inhibitors of the anti-apoptotic protein A1, read as caspase activation; caspase activation, % (no concentration beside the values); MEF A1-2A-BIM cells, Caspase-Glo 3/7 luminescence, 3 h; percent of clofoctol response, vehicle zero; AID 2462; 330,000 compounds, 0.066% hits;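 active = over half of replicate activation scores above 10%, or exactly half above 10 with the replicate mean above 10; inconclusive = replicate mean below 10 yet half the replicates above 10; inactive = over half of replicates below 10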
procasp7 counter = activates human procaspase-7, counter-screen for procaspase-3 activators; recombinant procaspase-7, Ac-DEVD-pNA absorbance 405 nm; D23A/D198A/D206A triple mutant, cannot self-cleave; scale: DMSO 0, 5 µM enzyme 100; 330,000 compounds, 0.093% hits; P55210; activation, % at 8.5 µM;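 active = percent activation above the screen-wide mean plus 3 SD, cut at about 25% in these data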
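Replicates: singlicate. Assay system: Procaspase-7 triple mutant (PC-7 D3A). Signal: 405 nm absorbance of p-nitroaniline. Times: 1 h preincubation, 2 h reaction. Buffer or medium: Zinc-free HEPES pH 7.4 with 300 mM NaCl, 0.01% Triton X-100. Also added: DEVD-pNA substrate. Benchmarks: DMSO wells as 0%, DMSO with 5 µM added PC-7 as 100%.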
GSK3 alpha inh = human GSK-3 alpha kinase inhibition | 320,000 compounds, 0.1% hits | inhibition, % at 10 µM | ADP-Glo luminescence, 60 min | P49840;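 active = more than half of replicates show inhibition above 20%; inconclusive = some but at most half of replicates above 20% inhibition; inactive = no replicate shows inhibition above 20%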;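 note: GST-tagged GSK-3 alpha with peptide substrate and 25 µM ATP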
GSK3B inh = inhibitors of human GSK3beta kinase; AID 2097; activity score (negative = inhibition), % at 10 µM; 300,000 compounds, 0.038% hits; GST-GSK3beta kinase, ADP-Glo luminescence, 60 min; hits give low values; P49841;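 active = more than half of replicate wells score below -50%, meaning over 50% inhibition versus plate controls; inconclusive = some replicates but at most half score below -50%; inactive = no replicate scores below -50%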
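Test system – GST-tagged human GSK3beta kinase, cell-free · Incubation – 60 min enzyme reaction, room temperature · Signal – ADP-Glo luminescence · Also added – peptide substrate and ATP at 25 µM · Controls – DMSO neutral wells and GW8510 at 20 µM as positive · Buffer or medium – Tris/MgCl2 kinase buffer · Measure – Luminescence-derived activity versus plate DMSO and GW8510 wells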
STK33 inh = human STK33 kinase inhibition | inhibition, % at 10 µM | Q9BYT3 | AID 2661 | 320,000 compounds, 0.073% hits | purified STK33, MBP phosphorylation, ADP-Glo luminescence;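 active = inhibition at or above 25%, using the most active replicate where run in duplicate; inactive = inhibition below 25%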
Target sequence (Q9BYT3 whole entry, looked up): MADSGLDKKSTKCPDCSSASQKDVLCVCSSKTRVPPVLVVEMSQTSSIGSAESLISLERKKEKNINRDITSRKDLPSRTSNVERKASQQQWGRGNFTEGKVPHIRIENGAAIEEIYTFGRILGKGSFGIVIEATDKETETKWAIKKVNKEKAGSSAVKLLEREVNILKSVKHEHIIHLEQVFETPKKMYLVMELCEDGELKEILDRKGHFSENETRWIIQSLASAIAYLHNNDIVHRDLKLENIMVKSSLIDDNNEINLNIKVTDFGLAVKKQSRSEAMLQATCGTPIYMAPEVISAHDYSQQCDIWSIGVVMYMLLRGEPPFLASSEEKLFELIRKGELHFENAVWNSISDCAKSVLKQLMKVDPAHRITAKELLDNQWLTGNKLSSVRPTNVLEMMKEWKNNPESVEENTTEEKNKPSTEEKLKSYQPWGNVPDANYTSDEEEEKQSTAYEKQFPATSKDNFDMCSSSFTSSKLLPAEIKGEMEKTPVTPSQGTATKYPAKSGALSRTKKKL
Hits are given with their value. An excerpt weighted towards active compounds, which were near 0.38% of everything screened.

Screening Cc1ccc(-c2nn(-c3ccccc3)cc2C=C2C(=O)CC(C)(C)CC2=O)cc1 returned proCasp3 act inactive, A1 inh inactive, procasp7 counter inactive, GSK3B inh inactive and STK33 inh inactive.
`CC(C)N1CCc2c(sc(NC(=O)CN3C(=O)c4ccccc4C3=O)c2C(N)=O)C1` gave proCasp3 act inactive, A1 inh inactive, procasp7 counter inactive, GSK3 alpha inh inactive, GSK3B inh inactive and STK33 inh inactive.
Screening COc1cc(C2C(C#N)=C(N)Oc3n[nH]c(-c4cccnc4)c32)cc(Br)c1O (centres undefined) returned proCasp3 act inactive, A1 inh inactive, procasp7 counter inactive, GSK3 alpha inh 53, GSK3B inh inactive and STK33 inh inactive.
Screening COc1ccc(Nc2nc(N)c([N+](=O)[O-])c(NC3CCCCC3)n2)cc1 returned proCasp3 act inactive, A1 inh inactive, procasp7 counter inactive, GSK3 alpha inh inactive, GSK3B inh inactive and STK33 inh inactive.
For CCCN(CCC)Cc1c(C(=O)N/N=C/c2ccncc2)nnn1-c1nonc1N the results were proCasp3 act inactive, A1 inh inactive, procasp7 counter inactive, GSK3 alpha inh 74, GSK3B inh inactive and STK33 inh inactive.
CN1/C(=C/C2CC(=O)NC2=O)C(C)(C)c2ccccc21 (centres undefined) was read as proCasp3 act inactive, A1 inh inactive, procasp7 counter inactive, GSK3 alpha inh 65 and STK33 inh inactive.
Screening COC(=O)CSc1nc(N2CCOCC2)c2c(c1C#N)CCCC2 returned proCasp3 act inactive, A1 inh inactive, procasp7 counter inactive, GSK3 alpha inh inactive, GSK3B inh inactive and STK33 inh inactive.
For COc1cc(C(=O)NCC(=O)OCc2ccc(F)cc2)cc(OC)c1OC the results were proCasp3 act inactive, A1 inh inactive, procasp7 counter inactive, GSK3 alpha inh inactive and STK33 inh inactive.
COCCn1c(SCc2ccc(Cl)cc2)nc2c1c(=O)[nH]c(=O)n2C was read as proCasp3 act inactive, A1 inh inactive, procasp7 counter inactive, GSK3 alpha inh inactive, GSK3B inh inactive and STK33 inh inactive.
Screening CNC(=S)Nc1cccc(-c2cnc3ccccc3n2)c1 returned proCasp3 act inactive, A1 inh inactive, procasp7 counter inactive, GSK3 alpha inh inactive, GSK3B inh inactive and STK33 inh 26.
`Cc1ccc(C(=O)NCC(=O)Nc2ncccc2C)s1` gave proCasp3 act inactive, A1 inh inactive, procasp7 counter inactive, GSK3 alpha inh inactive, GSK3B inh inactive and STK33 inh inactive.
Screening COc1ccc(C(=O)O/N=C(\N)c2ccccn2)cc1 returned proCasp3 act inactive, A1 inh inactive, procasp7 counter inactive, GSK3 alpha inh 51, GSK3B inh inactive and STK33 inh 37.
For COc1ccc(-c2cnc(N)nc2-c2ccc(OCc3ccccc3)cc2O)cc1 the results were proCasp3 act inactive, A1 inh inactive, procasp7 counter inactive, GSK3B inh inactive and STK33 inh inactive.
Screening Cc1ccc(N(C(=O)c2csnn2)C(C(=O)NCc2ccccc2)c2cccnc2)cc1 (centres undefined) returned proCasp3 act inactive, A1 inh inactive, procasp7 counter inactive, GSK3 alpha inh inactive, GSK3B inh inactive and STK33 inh inactive.
`CC(C)=CCc1c(O)ccc2c1OC(c1ccc(O)c(O)c1)CC2=O` (centres undefined) gave proCasp3 act inactive, A1 inh inactive, procasp7 counter inactive, GSK3 alpha inh 76, GSK3B inh -50 and STK33 inh inactive.
Screening Cc1ccc(NC(=O)N2CCN(C/C=C/c3ccccc3)CC2)cc1 returned proCasp3 act inactive, A1 inh inactive, procasp7 counter inactive, GSK3 alpha inh inactive, GSK3B inh inactive and STK33 inh inactive.
For COCCCNc1nc(N)c([N+](=O)[O-])c(NC2CCCCC2)n1 the results were proCasp3 act inactive, A1 inh inactive, procasp7 counter inactive, GSK3 alpha inh 60, GSK3B inh inactive and STK33 inh inactive.
For COc1ccc(C(=O)NNC(=O)c2ccccn2)cc1 the results were proCasp3 act inactive, A1 inh inactive, procasp7 counter inactive, GSK3 alpha inh inactive, GSK3B inh inactive and STK33 inh 41.
